# Test results from ChEMBL document CHEMBL3734675, “Synthesis, antimycobacterial and antibacterial activity of fluoroquinolone derivatives containing an 3-alkoxyimino-4-(cyclopropylanimo)methylpyrrolidine moiety” (2015).
# System: Mycobacterium tuberculosis
# Assay: Antimycobacterial activity against isoniazid/rifampicin-resistant Mycobacterium tuberculosis 6133 clinical isolate incubated for 7 days by microplate Alamar Blue assay
# Type: functional
# Details: Mycobacterium tuberculosis, 6133, 168 h
# In short: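 Fluorescence read-out. MIC is the lowest concentration that reduces fluorescence by at least 90% relative to the mean of replicate bacterium-only controls. Isoniazid and rifampicin were included as reference drugs.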
row,Structure (SMILES),MIC90
1,CCO/N=C1/CN(c2nc3c(cc2F)c(=O)c(C(=O)O)cn3C2CC2)CC1(C)CNC1CC1 (stereo not drawn),0.11 µg/mL
2,NNC(=O)c1ccncc1 [ISONIAZID],4 µg/mL
3,CO[C@H]1/C=C/O[C@@]2(C)Oc3c(C)c(O)c4c(O)c(c(/C=N/N5CCN(C)CC5)c(O)c4c3C2=O)NC(=O)/C(C)=C\C=C\[C@H](C)[C@H](O)[C@@H](C)[C@@H](O)[C@@H](C)[C@H](OC(C)=O)[C@@H]1C [RIFAMPIN],> 40 µg/mL
